From ChEMBL document CHEMBL4138145, “Cyclic Cystine-Bridged Peptides from the Marine Sponge Clathria basilana Induce Apoptosis in Tumor Cells and Depolarize the Bacterial Cytoplasmic Membrane” (J Nat Prod, 2017)
Calls of active or inactive are those of the source. The rule behind the calls is not given here. Where a SMILES comes first, the peptide text is derived from it. Bridges are numbered along the chain shown (N, C = ends). [ ]: non-standard residue; d: D form. The star is where a group is joined. Ileψ(thiazoline)Cys = CC[C@H](C)[C@H](N)C1=N[C@H](C(=O)*)CS1; pGlu = O=C1CC[C@@H](C(=O)O)N1; dOrn = NCCC[C@@H](N)C(=O)O; X2 = C(=C\c1ccccc1)/N*; X4 = C(=C/c1ccccc1)/N*

What was measured:
Bacillus subtilis [1] = experiment: Induction of translation arrest in Bacillus subtilis isolate 1S34 assessed as increase in bmrC promoter activity at 30 ug after 14 to 18 hrs by beta-galactosidase reporter gene assay; assay type: functional, organism-based
In short: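 The bmrC promoter reporter in B. subtilis 1S34 was embedded at 3 × 10^7 CFU/mL in Belitzky minimal medium soft agar containing X-Gal (150 μg/mL). Test compounds were spotted, with reference antibiotic discs as positive controls. Plates were incubated at 37 °C and read for promoter-driven β-galactosidase induction.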

Bacillus subtilis [2] = experiment: Induction of DNA damage in Bacillus subtilis isolate 1S34 assessed as increase in yorB promoter activity at 30 ug after 14 to 18 hrs by beta-galactosidase reporter gene assay; assay type: functional, organism-based
In short: (§1)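 B. subtilis 1S34 β-galactosidase promoter reporters were grown in LB with spectinomycin (50 μg/mL) to stationary phase. Cells were set at 3 × 10^7 CFU/mL in LB soft agar (0.7%) containing X-Gal (150 μg/mL). Test compounds were spotted on the plates, with reference antibiotic discs as positive controls. Plates were incubated 14−18 h at 30 °C and read for promoter induction (blue colour).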

Bacillus subtilis [3] = experiment: Induction of cell envelope stress in Bacillus subtilis isolate 1S34 assessed as increase in ypuA promoter activity at 30 ug after 14 to 18 hrs by beta-galactosidase reporter gene assay; assay type: functional, organism-based; in short: as §1
Bacillus subtilis [4] = experiment: Induction of RNA damage in Bacillus subtilis isolate 1S34 assessed as increase in helD promoter activity at 30 ug after 14 to 18 hrs by beta-galactosidase reporter gene assay; assay type: functional, organism-based; in short: as §1
Bacillus subtilis [5] = experiment: Induction of cell envelope stress in Bacillus subtilis isolate 1S34 assessed as increase in liaI promoter activity at 30 ug after 14 to 18 hrs by beta-galactosidase reporter gene assay; assay type: functional, organism-based; in short: as §1
Ramos = experiment: Cytotoxicity against human Ramos cells assessed as reduction in cell viability up to 10 uM after 24 hrs by MTT assay; assay type: functional, cell-based
In short: (§2)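 Suspension cells at 5 × 10^5 cells/mL, exposed 24 h to varying compound concentrations; 0.1% v/v DMSO as negative control. MTT added to 1 mg/mL final for 60 min, cells pelleted, formazan extracted in DMSO for 25 min at rt, A570 read with 650 nm reference. Viability relative to DMSO set at 100%; IC50 from fitted curves.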

HL-60 = experiment: Cytotoxicity against human HL60 cells assessed as reduction in cell viability up to 10 uM after 24 hrs by MTT assay; assay type: functional, cell-based; in short: as §2
NOMO-1 = experiment: Cytotoxicity against human NOMO1 cells assessed as reduction in cell viability up to 10 uM after 24 hrs by MTT assay; assay type: functional, cell-based; in short: as §2
A2780 = experiment: Cytotoxicity against human A2780 cells assessed as reduction in cell viability up to 10 uM after 72 hrs by MTT assay; assay type: functional, cell-based
In short: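 A2780 ovarian carcinoma cells were grown in RPMI-1640 with 10% FBS, penicillin and streptomycin, about 9000 cells/well, preincubated overnight. Increasing compound concentrations were applied for 72 h, then MTT was added. Absorbance read at 544 nm minus the 690 nm reference.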

Homo sapiens = species on record: Homo sapiens; experiment: Cytotoxicity against human Jurkat 16 cells assessed as reduction in cell viability up to 10 uM after 24 hrs by MTT assay; assay type: functional, cell-based; in short: as §2
Bacillus subtilis [6] = experiment: Induction of RNA damage in Bacillus subtilis isolate 1S34 assessed as increase in helD promoter activity at 5 ug after 14 to 18 hrs by beta-galactosidase reporter gene assay; assay type: functional, organism-based
In short: (§3)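 Agar-based β-galactosidase promoter-reporter assay. B. subtilis 1S34 grown to stationary phase in LB with spectinomycin 50 μg/mL, then set at 3 × 10^7 CFU/mL in LB soft agar (0.7%) containing X-Gal 150 μg/mL. Test compounds spotted at 20 nmol; reference antibiotics given on paper discs (5–30 μg). Plates read for promoter induction after 14–18 h at 30 °C.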

Bacillus subtilis [7] = experiment: Induction of cell envelope stress in Bacillus subtilis isolate 1S34 assessed as increase in ypuA promoter activity at 5 ug after 14 to 18 hrs by beta-galactosidase reporter gene assay; assay type: functional, organism-based; in short: as §3
Bacillus subtilis [8] = experiment: Induction of translation arrest in Bacillus subtilis isolate 1S34 assessed as increase in bmrC promoter activity at 5 ug after 14 to 18 hrs by beta-galactosidase reporter gene assay; assay type: functional, organism-based
Bacillus subtilis [9] = experiment: Induction of cell envelope stress in Bacillus subtilis isolate 1S34 assessed as increase in liaI promoter activity at 5 ug after 14 to 18 hrs by beta-galactosidase reporter gene assay; assay type: functional, organism-based; in short: as §3
Bacillus subtilis [10] = experiment: Induction of DNA damage in Bacillus subtilis isolate 1S34 assessed as increase in yorB promoter activity at 5 ug after 14 to 18 hrs by beta-galactosidase reporter gene assay; assay type: functional, organism-based; in short: as §3
Bacillus subtilis [11] = experiment: Induction of cell envelope stress in Bacillus subtilis isolate 1S34 assessed as increase in liaI promoter activity at 10 ug after 14 to 18 hrs by beta-galactosidase reporter gene assay; assay type: functional, organism-based; in short: as §3
Bacillus subtilis [12] = experiment: Induction of translation arrest in Bacillus subtilis isolate 1S34 assessed as increase in bmrC promoter activity at 10 ug after 14 to 18 hrs by beta-galactosidase reporter gene assay; assay type: functional, organism-based
Bacillus subtilis [13] = experiment: Induction of DNA damage in Bacillus subtilis isolate 1S34 assessed as increase in yorB promoter activity at 10 ug after 14 to 18 hrs by beta-galactosidase reporter gene assay; assay type: functional, organism-based; in short: as §3
Bacillus subtilis [14] = experiment: Induction of RNA damage in Bacillus subtilis isolate 1S34 assessed as increase in helD promoter activity at 10 ug after 14 to 18 hrs by beta-galactosidase reporter gene assay; assay type: functional, organism-based; in short: as §3
Bacillus subtilis [15] = experiment: Induction of cell envelope stress in Bacillus subtilis isolate 1S34 assessed as increase in ypuA promoter activity at 10 ug after 14 to 18 hrs by beta-galactosidase reporter gene assay; assay type: functional, organism-based; in short: as §3
[16] = system: Mycobacterium tuberculosis; experiment: Antimicrobial activity against Mycobacterium tuberculosis H37Rv up to 100 uM after 5 days by resazurin dye based assay; assay type: functional, organism-based
In short: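 M. tuberculosis H37Rv was grown aerobically at 37 °C in Middlebrook 7H9 with ADS enrichment, 0.5% glycerol and 0.05% tyloxapol, then precultured to log phase (OD600 0.5−1). Cells were seeded at 1 × 10^5 per well on 2-fold dilutions over 100−0.78 μM and held 5 days at 37 °C. Resazurin was added for 16 h at ambient temperature, then cells were formalin-fixed and fluorescence read (ex 540, em 590 nm). Growth is relative to rifampicin (0%) and DMSO (100%).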

Escherichia coli = experiment: Antimicrobial activity against Escherichia coli after 16 to 20 hrs by broth micro dilution method; assay type: functional, organism-based
In short: (§4)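 Broth microdilution per CLSI in cation-adjusted Mueller-Hinton broth. Inoculum made by direct colony suspension, 5 × 10^5 CFU/mL final, added to serial 2-fold compound dilutions. Plates kept 16–20 h at 37 °C in ambient air. MIC is the lowest concentration with no visible growth. Strains are ATCC CLSI quality-control strains; A. baumannii 09987 is a Bonn clinical isolate.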

Klebsiella pneumoniae = experiment: Antimicrobial activity against Klebsiella pneumoniae after 16 to 20 hrs by broth micro dilution method; assay type: functional, organism-based; in short: as §4
Acinetobacter baumannii = experiment: Antimicrobial activity against Acinetobacter baumannii isolate 09987 after 16 to 20 hrs by broth micro dilution method; assay type: functional, organism-based; in short: as §4
Klebsiella aerogenes = experiment: Antimicrobial activity against Enterobacter aerogenes after 16 to 20 hrs by broth micro dilution method; assay type: functional, organism-based; in short: as §4
Pseudomonas aeruginosa = experiment: Antimicrobial activity against Pseudomonas aeruginosa after 16 to 20 hrs by broth micro dilution method; assay type: functional, organism-based; in short: as §4

SMILES | Activity (Ramos) | Activity (HL-60) | Activity (NOMO-1) | Activity (A2780) | Activity (Homo sapiens) | Activity [16] | Activity (Escherichia coli) | Activity (Klebsiella pneumoniae) | Activity (Acinetobacter baumannii) | Activity (Klebsiella aerogenes) | Activity (Pseudomonas aeruginosa) | also measured
CO[C@H]1/C=C/O[C@@]2(C)Oc3c(C)c(O)c4c(O)c(c(/C=N/N5CCN(C)CC5)c(O)c4c3C2=O)NC(=O)/C(C)=C\C=C\[C@H](C)[C@H](O)[C@@H](C)[C@@H](O)[C@@H](C)[C@H](OC(C)=O)[C@@H]1C | – | – | – | – | – | – | – | – | – | – | – | Activity (Bacillus subtilis [1]): Active; Activity (Bacillus subtilis [2]): Active; Activity (Bacillus subtilis [3]): Active; Activity (Bacillus subtilis [4]): Active; Activity (Bacillus subtilis [5]): Active
CC[C@H](C)[C@H](NC(=O)[C@@H]1CCC(=O)N1)C(=O)N[C@@H](CC(C)C)C(=O)N[C@H]1CSSC[C@@H](C(=O)N/C=C\c2ccccc2)NC(=O)[C@H](Cc2ccccc2)NC(=O)[C@@H]2CCCN2C(=O)[C@@H]2CCCN2C1=O ([pGlu]ILCPPFC-X4; disulfide 4-8) | inactive | inactive | inactive | inactive | inactive | – | – | – | – | – | – | –
O=C(O)c1cn(C2CC2)c2cc(N3CCNCC3)c(F)cc2c1=O | – | – | – | – | – | – | – | – | – | – | – | Activity (Bacillus subtilis [6]): Active; Activity (Bacillus subtilis [7]): Active; Activity (Bacillus subtilis [8]): Active; Activity (Bacillus subtilis [9]): Active; Activity (Bacillus subtilis [10]): Active
CC[C@H](C)[C@H](N)C1=N[C@H](C(=O)N[C@@H](CC(C)C)C(=O)N[C@H](CCC(=O)O)C(=O)N[C@H](C(=O)N[C@H]2CCCCNC(=O)[C@H](CC(N)=O)NC(=O)[C@@H](CC(=O)O)NC(=O)[C@H](Cc3cnc[nH]3)NC(=O)[C@@H](Cc3ccccc3)NC(=O)[C@H]([C@@H](C)CC)NC(=O)[C@@H](CCCN)NC2=O)[C@@H](C)CC)CS1 ({Ileψ(thiazoline)Cys}-L[dE]IK[dOrn]I[dF]H[dD]N; lactam 4-C) | – | – | – | – | – | – | – | – | – | – | – | Activity (Bacillus subtilis [11]): Active; Activity (Bacillus subtilis [12]): Active; Activity (Bacillus subtilis [13]): Active; Activity (Bacillus subtilis [14]): Active; Activity (Bacillus subtilis [15]): Active
CC(C)C[C@@H]1NC(=O)[C@@H]2CCCN2C(=O)[C@@H]2CCCN2C(=O)[C@@H](NC(=O)[C@@H]2CCC(=O)N2)CSSC[C@@H](C(=O)N2CCC[C@H]2C(N)=O)NC1=O ([pGlu]CPPLCP-NH2; disulfide 2-6) | inactive | inactive | inactive | inactive | inactive | inactive | inactive | inactive | inactive | inactive | inactive | –
CN[C@H](CC(C)C)C(=O)N[C@H]1C(=O)N[C@@H](CC(N)=O)C(=O)N[C@H]2C(=O)N[C@H]3C(=O)N[C@H](C(=O)N[C@H](C(=O)O)c4cc(O)cc(O)c4-c4cc3ccc4O)[C@H](O)c3ccc(c(Cl)c3)Oc3cc2cc(c3O[C@@H]2O[C@H](CO)[C@@H](O)[C@H](O)[C@H]2O[C@H]2C[C@](C)(N)[C@H](O)[C@H](C)O2)Oc2ccc(cc2Cl)[C@H]1O | – | – | – | – | – | – | – | – | – | – | – | Activity (Bacillus subtilis [1]): Active; Activity (Bacillus subtilis [2]): Active; Activity (Bacillus subtilis [3]): Active; Activity (Bacillus subtilis [4]): Active; Activity (Bacillus subtilis [5]): Active
CC(C)[C@H](N)C(=O)N/C=C/c1ccccc1 | inactive | inactive | inactive | inactive | inactive | inactive | inactive | inactive | inactive | inactive | inactive | –
CC[C@H](C)[C@H](NC(=O)[C@@H]1CCC(=O)N1)C(=O)N[C@@H](CC(C)C)C(=O)N[C@H]1CSSC[C@@H](C(=O)N/C=C/c2ccccc2)NC(=O)[C@H](Cc2ccccc2)NC(=O)[C@@H]2CCCN2C(=O)[C@@H]2CCCN2C1=O ([pGlu]ILCPPFC-X2; disulfide 4-8) | inactive | inactive | inactive | inactive | inactive | inactive | inactive | inactive | inactive | inactive | inactive | –
O=C(N[C@H](CO)[C@H](O)c1ccc([N+](=O)[O-])cc1)C(Cl)Cl | – | – | – | – | – | – | – | – | – | – | – | Activity (Bacillus subtilis [11]): Active; Activity (Bacillus subtilis [12]): Active; Activity (Bacillus subtilis [13]): Active; Activity (Bacillus subtilis [14]): Active; Activity (Bacillus subtilis [15]): Active
